The test system of test [1] is Plasmodium falciparum. Nature of the test: Antimalarial activity against chloroquine-sensitive Plasmodium falciparum NF54. The format is functional, organism-based.
Test [2] relates to Mus musculus. In words: In vivo antimalarial activity against Plasmodium berghei N on oral administration. The format is functional. Summed up:
(§1)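 Mice, 5 per dose group, given 1, 3, 10 or 30 mg/kg once daily for 4 days by the route stated; ED values derived from the four-dose series.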

The subject of test [3] is Mus musculus. In words: In vivo antimalarial activity against Plasmodium berghei N on subcutaneous administration. Conditions: sc. The format is functional. Summed up: as §1
The subject of test [4] is Plasmodium berghei. In words: Antimalarial activity against Plasmodium berghei N. Particulars: Mus musculus.

As usually defined, the IC50 is the midpoint of a concentration-inhibition curve. A low value points to higher potency. `CSc1ccc(C#[C][Al]([CH3])[CH2][C@@H]2O[C@@H]3O[C@]4(C)CC[C@H]5[C@H](C)CC[C@@H]([C@H]2C)[C@@]35OO4)cc1` had a half-maximal inhibitory concentration (IC50) in test [1] of 8.4 nM.
Same read-out and setting: with `C[C@H]1[C@H]([CH2][Al]([CH3])[C]#Cc2ccc(F)cc2)O[C@@H]2O[C@]3(C)CC[C@H]4[C@H](C)CC[C@@H]1[C@@]24OO3` the figure was 8.3 nM.
On to `C[C@H]1[C@H](c2ccco2)O[C@@H]2OC3(C)CC[C@H]4[C@H](C)CC[C@@H]1[C@@]24OO3` (single isomer, unassigned), for which the values for the ED90 in test [2] and in test [3] were 24 mg/kg and 2 mg/kg, respectively. In test [1], this compound registered a concentration for half-maximal inhibition (IC50) of 1.4 nM.
Take `C[C@H]1[C@H](c2ccc(C(C)(C)C)o2)O[C@@H]2OC3(C)CC[C@H]4[C@H](C)CC[C@@H]1[C@@]24OO3` (single isomer, unassigned): half-maximal inhibition in test [1] (IC50) was put at 10 nM.
Same read-out and setting: with `COc1cc(OC)c([C@@H]2O[C@@H]3OC4(C)CC[C@H]5[C@H](C)CC[C@@H]([C@H]2C)[C@@]35OO4)c(OC)c1` (single isomer, unassigned) the figure was 7.8 nM; with `CCc1ccc([C@@H]2O[C@@H]3OC4(C)CC[C@H]5[C@H](C)CC[C@@H]([C@H]2C)[C@@]35OO4)o1` (single isomer, unassigned), 8.6 nM; with `C[C@H]1[C@H](c2cccs2)O[C@@H]2OC3(C)CC[C@H]4[C@H](C)CC[C@@H]1[C@@]24OO3` (single isomer, unassigned), 5.1 nM.
Still for that read-out and setting: as for `C[C@H]1[C@H](c2cccn2Cc2ccco2)O[C@@H]2OC3(C)CC[C@H]4[C@H](C)CC[C@@H]1[C@@]24OO3` (single isomer, unassigned), the figure is 9.4 nM.
With `C[C@H]1[C@H](c2cccn2Cc2ccccc2)O[C@@H]2OC3(C)CC[C@H]4[C@H](C)CC[C@@H]1[C@@]24OO3` (single isomer, unassigned), the IC50 in test [1] is 16 nM.
One may read the ED50 as the midpoint of the dose-response relation. In the case of `C[C@H]1[C@H](c2cccn2C)O[C@@H]2OC3(C)CC[C@H]4[C@H](C)CC[C@@H]1[C@@]24OO3` (single isomer, unassigned), the ED90 in test [2] came out at 8.5 mg/kg. Besides, in test [3], the 50% effect level (ED50) was put at a dose of 0.7 mg/kg and the ED90 came to 1.2 mg/kg. For the same compound, the IC50 in test [1] is 4.6 nM.
In test [1], `C[C@H]1[C@H](c2cn(C)c3ccccc23)O[C@@H]2OC3(C)CC[C@H]4[C@H](C)CC[C@@H]1[C@@]24OO3` (single isomer, unassigned) had a 50% inhibitory concentration (IC50) of 4 nM.
The same measure, in the same setting: as for `CCOC(=O)Cn1cccc1[C@@H]1O[C@@H]2OC3(C)CC[C@H]4[C@H](C)CC[C@@H]([C@H]1C)[C@@]24OO3` (single isomer, unassigned), the figure is 9.1 nM.
The same measure, in the same setting: with `C=CCOc1ccc([C@@H]2O[C@@H]3OC4(C)CC[C@H]5[C@H](C)CC[C@@H]([C@H]2C)[C@@]35OO4)c(OCC=C)c1` (single isomer, unassigned) the figure was 6.6 nM.
On the same count and under the same terms, as for `COc1ccc2cc([C@@H]3O[C@@H]4OC5(C)CC[C@H]6[C@H](C)CC[C@@H]([C@H]3C)[C@@]46OO5)c(OC)cc2c1` (single isomer, unassigned), the figure is 9 nM.
Turning to `Cc1ccc([C@@H]2O[C@@H]3OC4(C)CC[C@H]5[C@H](C)CC[C@@H]([C@H]2C)[C@@]35OO4)o1` (single isomer, unassigned), in test [2], the median effective dose (ED50) came to 15.5 mg/kg and the ED90 was 43 mg/kg. In test [3], this compound showed an ED50 of 0.9 mg/kg and an ED90 of 2 mg/kg. Moreover, half-maximal inhibition in test [1] (IC50) was put at 5.2 nM.
As for `COc1ccc([C@@H]2O[C@@H]3OC4(C)CC[C@H]5[C@H](C)CC[C@@H]([C@H]2C)[C@@]35OO4)c(OC)c1` (single isomer, unassigned), the IC50 in test [1] is 4.2 nM.
In test [3], `C[C@@H]1CC[C@H]2[C@@H](C)C(=O)O[C@@H]3O[C@@]4(C)CC[C@@H]1[C@]32OO4` [ARTEMISININ] showed an ED50 of 3 mg/kg and an ED90 of 8.5 mg/kg.
As for `CCO[C@H]1O[C@@H]2O[C@@]3(C)CC[C@H]4[C@H](C)CC[C@@H]([C@H]1C)[C@@]24OO3` [ARTEMOTIL], the 50% effective dose (ED50) in test [3] and in test [4] was 0.3 mg/kg each time. This compound gave an ED90 in test [3] of 0.5 mg/kg.
In test [3], `CCN(CC)CCCC(C)Nc1ccnc2cc(Cl)ccc12` (stereo unspecified) [CHLOROQUINE] showed an ED90 of 3.1 mg/kg.

The values above are taken from ChEMBL document CHEMBL1132419 (J Med Chem, 1999).
